# Laboratory results published in article PMC10230191 (RSC Advances, 2023).
# How the values were obtained:
# [1] = Cytotoxicity in HepG2.2.15 cells; type: cell-based; settings: human
# Method in brief: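 Cells plated at 2 × 10^3 per well, exposed continuously to test compound for 14 days; viable cells counted by CCK-8 relative to no-compound controls to give CC50.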
# HBV = assay: Anti-HBV assay in HBV-producing HepG2 2.2.15 cells; type: cell-based, hepatitis B virus; settings: for EC50: Hepatitis B virus, HepG2 2.2.15, 336 h, read-out: EC50 (nM) against HBV
# Method in brief: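 […] cells seeded at 4 × 10^3 per well with a range of test-compound concentrations; medium and compound renewed on days 3 and 7. On day 14, total cellular DNA was extracted and HBV genomes quantified by real-time PCR (95 °C 10 min; 50 cycles of 95 °C 10 s, 60 °C 1 min). Copies were derived from CT against 10-fold HBV plasmid dilutions, compared with no-compound controls, and EC50 was obtained by linear forecast.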
SMILES,CC50 at 14 days [1] [nM],"times lower anti-HBV activity compared to compound (E)-6 (HBV; HepG2 2.2.15 cells, relative to (E)-6) [times]",EC50 (HBV) [nM]
"N#C[C@]1(CO)/C(=C/F)[C@@H](n2cnc3c(=O)[nH]c(N)nc32)C[C@@H]1O [(Z)-6, (1S,3S,5S,Z)-3-(2-Amino-6-oxo-1,6-dihydro-9H-purin-9-yl)-2-(fluoromethylene)-5-hydroxy-1-(hydroxymethyl)cyclopentane-1-carbonitrile]",> 100000,~500,585 ± 358
"C=C1[C@H](CO)[C@@H](O)C[C@@H]1n1cnc2c(=O)[nH]c(N)nc21 [Compound 1, entecavir, reference compound]",63000,,2.3 ± 0.6
"N#C[C@]1(CO)O[C@@H](n2cnc3c(=O)[nH]c(N)nc32)C[C@@H]1O [Compound 2, 4′-cyano-deoxyguanosine, reference compound]",3000 ± 200,,0.3 ± 0.1
"N#C[C@]1(CO)/C(=C\F)[C@@H](n2cnc3c(=O)[nH]c(N)nc32)C[C@@H]1O [Compound (E)-6, (1S,3S,5S,E)-3-(2-Amino-6-oxo-1,6-dihydro-9H-purin-9-yl)-2-(fluoromethylene)-5-hydroxy-1-(hydroxymethyl)cyclopentane-1-carbonitrile]",93000,,1.2 ± 0.7
